Reference: ChEMBL document CHEMBL4842354, “Synthesis, structure-activity relationships, cocrystallization and cellular characterization of novel smHDAC8 inhibitors for the treatment of schistosomiasis” (Eur J Med Chem, 2021)

Key:
[1] = target: T1, Histone deacetylase 8 (Schistosoma mansoni, UniProt A5H660); experiment: Inhibition of Schistosoma mansoni HDAC8 using Fluor de Lys as substrate incubated for 90 mins by fluorescence method
T1 sequence (A5H660 whole entry): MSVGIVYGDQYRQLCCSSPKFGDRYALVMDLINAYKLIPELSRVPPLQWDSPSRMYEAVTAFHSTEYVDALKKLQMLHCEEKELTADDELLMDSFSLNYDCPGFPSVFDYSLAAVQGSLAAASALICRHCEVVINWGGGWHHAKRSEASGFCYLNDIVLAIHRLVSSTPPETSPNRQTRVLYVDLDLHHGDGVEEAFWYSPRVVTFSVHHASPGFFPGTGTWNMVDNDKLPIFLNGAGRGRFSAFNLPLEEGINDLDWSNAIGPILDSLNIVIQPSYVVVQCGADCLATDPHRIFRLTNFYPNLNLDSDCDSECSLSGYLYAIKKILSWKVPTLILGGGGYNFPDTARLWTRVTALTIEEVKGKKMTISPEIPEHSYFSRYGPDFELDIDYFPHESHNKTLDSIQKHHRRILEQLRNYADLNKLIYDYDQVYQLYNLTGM
Procedure, shortened: (§1)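 Recombinant smHDAC8 or hHDAC8 (Romier lab) run to Fluor de Lys HDAC8 kit protocol. Substrate H2N-Arg-His-Lys(Ac)-Lys(Ac)-AMC at 50 μM with increasing inhibitor concentrations, 90 min at 37°C. Stop solution holding inhibitor plus trypsin, then 20 min at 37°C to release AMC. Fluorescence read at Ex 355/Em 460 nm.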

[2] = test system: Schistosoma mansoni; experiment: Antischistosomal activity against Schistosoma mansoni schistosomula at 10 uM incubated for 48 hrs by Alamar Blue assay; type: functional
Procedure, shortened: (§2)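 S. mansoni newly transformed schistosomula from mechanically transformed cercariae, 100 NTS/well in Medium 199 with 10% FCS, penicillin, streptomycin and rifampicin. Pre-cultured 3 h at 37°C, 5% CO2. Compounds from 20 mM DMSO stocks, final 10 or 20 μM. Alamar Blue added after 48 h exposure, then 24 h more. Resorufin read at Ex 530/Em 590 nm. Live and ethanol-killed larvae as controls; triplicate wells, two biological replicates.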

[3] = target: T2, Histone deacetylase 8 (Homo sapiens, UniProt Q9BY41); experiment: Inhibition of human recombinant HDAC8 using H2N-Arg-His-Lys(Ac)-Lys(Ac)-AMC as substrate after 90 mins by fluorescence based micro plate assay
T2 sequence (Q9BY41 whole entry): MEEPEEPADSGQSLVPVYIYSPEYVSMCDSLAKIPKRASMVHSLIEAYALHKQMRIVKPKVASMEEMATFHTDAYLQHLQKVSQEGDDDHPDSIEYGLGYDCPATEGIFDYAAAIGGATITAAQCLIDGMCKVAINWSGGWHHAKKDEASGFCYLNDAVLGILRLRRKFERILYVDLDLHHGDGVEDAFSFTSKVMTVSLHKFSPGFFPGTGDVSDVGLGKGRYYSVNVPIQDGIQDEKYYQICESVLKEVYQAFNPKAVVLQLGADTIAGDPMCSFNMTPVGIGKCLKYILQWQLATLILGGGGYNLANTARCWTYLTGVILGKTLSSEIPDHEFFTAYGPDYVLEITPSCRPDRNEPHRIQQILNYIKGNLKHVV

[4] = test system: HEK293; experiment: Cytotoxicity against human HEK293 assessed as reduction in cell viability at 50 uM measured for 24 hrs by Alamar Blue assay; type: cell-based; details: hek293, 24 h
Procedure, shortened: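 HEK293 cells in DMEM with 10% FCS and 5 mM glutamine at 37°C, 5% CO2, seeded at 1.5×10^3 cells/well. Compounds added at 50 μM. AlamarBlue added after 24 h and incubated a further 21 h. Resorufin fluorescence read at Ex 530/Em 590 nm. Triplicates; daunorubicin positive control.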

[5] = test system: Schistosoma mansoni; experiment: Antischistosomal activity against Schistosoma mansoni schistosomula at 20 uM incubated for 48 hrs by Alamar Blue assay; type: functional; procedure, shortened: as §2
[6] = target: T3, HDAC6 (protein deacetylase HDAC6) (Homo sapiens, UniProt Q9UBN7); experiment: Inhibition of recombinant human HDAC6 at 1 uM using ZMAL as substrate incubated for 90 mins by fluorescence based micro plate assay relative to control; details: recombinant human HDAC6, probe ZMAL
T3 sequence (Q9UBN7 whole entry): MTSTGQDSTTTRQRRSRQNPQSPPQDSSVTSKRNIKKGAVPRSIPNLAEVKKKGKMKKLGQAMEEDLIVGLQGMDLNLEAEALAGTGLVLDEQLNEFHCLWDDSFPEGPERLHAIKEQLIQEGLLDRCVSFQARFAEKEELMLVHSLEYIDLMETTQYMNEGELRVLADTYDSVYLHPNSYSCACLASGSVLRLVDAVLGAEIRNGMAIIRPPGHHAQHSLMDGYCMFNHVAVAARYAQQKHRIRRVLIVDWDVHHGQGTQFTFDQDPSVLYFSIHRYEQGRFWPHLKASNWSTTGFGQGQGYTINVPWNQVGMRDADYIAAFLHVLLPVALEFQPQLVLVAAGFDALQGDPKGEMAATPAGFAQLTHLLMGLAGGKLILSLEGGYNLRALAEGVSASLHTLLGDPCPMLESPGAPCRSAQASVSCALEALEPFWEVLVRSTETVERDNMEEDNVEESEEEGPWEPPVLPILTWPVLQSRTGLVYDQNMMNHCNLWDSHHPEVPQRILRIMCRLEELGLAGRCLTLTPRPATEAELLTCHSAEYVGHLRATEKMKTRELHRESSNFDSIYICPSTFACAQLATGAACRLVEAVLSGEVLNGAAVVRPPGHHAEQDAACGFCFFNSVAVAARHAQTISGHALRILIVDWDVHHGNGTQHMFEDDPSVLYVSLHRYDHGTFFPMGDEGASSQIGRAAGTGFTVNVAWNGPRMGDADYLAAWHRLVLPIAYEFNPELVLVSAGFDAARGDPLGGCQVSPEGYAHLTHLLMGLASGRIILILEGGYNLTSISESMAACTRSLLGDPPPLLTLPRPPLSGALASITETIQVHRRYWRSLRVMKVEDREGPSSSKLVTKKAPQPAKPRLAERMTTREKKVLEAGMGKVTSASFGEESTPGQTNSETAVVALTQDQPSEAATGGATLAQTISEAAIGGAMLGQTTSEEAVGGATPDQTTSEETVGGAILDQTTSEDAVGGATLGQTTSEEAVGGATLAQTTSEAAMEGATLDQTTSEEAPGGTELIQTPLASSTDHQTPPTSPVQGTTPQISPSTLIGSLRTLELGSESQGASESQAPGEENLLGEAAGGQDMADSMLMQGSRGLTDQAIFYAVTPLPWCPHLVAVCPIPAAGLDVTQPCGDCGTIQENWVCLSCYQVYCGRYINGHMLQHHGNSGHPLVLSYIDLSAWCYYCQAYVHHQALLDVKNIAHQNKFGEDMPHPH
Procedure, shortened: (§3)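 Recombinant human HDAC1 or HDAC6 incubated 90 min at 37°C with ZMAL (Z-(Ac)Lys-AMC, 10.5 μM) and inhibitor. Developed with buffer containing trypsin (1 mg/mL) and TSA (2.75 μM), 20 min at 37°C. Fluorescence read at Ex 390/Em 460 nm.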

[7] = target: T4, HDAC1 (histone deacetylase 1) (Homo sapiens, UniProt Q13547); experiment: (§4) Inhibition of recombinant human HDAC1 at 1 uM using ZMAL as substrate incubated for 90 mins by fluorescence based micro plate assay relative to control; details: recombinant human HDAC1, probe ZMAL; procedure, shortened: as §3
[8] = target: T3, HDAC6 (protein deacetylase HDAC6); experiment: Inhibition of recombinant human HDAC6 at 100 uM using ZMAL as substrate incubated for 90 mins by fluorescence based micro plate assay relative to control; details: recombinant human HDAC6, probe ZMAL; procedure, shortened: as §3
[9] = target: T5, Histone deacetylase 1 (Homo sapiens, UniProt Q13547); experiment: as §4; details: 1.5 h, 1 µM; procedure, shortened: as §3
[10] = target: T3, HDAC6 (protein deacetylase HDAC6); experiment: Inhibition of recombinant human HDAC6 at 10 uM using ZMAL as substrate incubated for 90 mins by fluorescence based micro plate assay relative to control; details: recombinant human HDAC6, probe ZMAL; procedure, shortened: as §3
[11] = target: T4, HDAC1 (histone deacetylase 1); experiment: Inhibition of recombinant human HDAC1 at 10 uM using ZMAL as substrate incubated for 90 mins by fluorescence based micro plate assay relative to control; details: recombinant human HDAC1, probe ZMAL; procedure, shortened: as §3
[12] = target: T6, Protein deacetylase HDAC6 (Homo sapiens, UniProt Q9UBN7); experiment: Inhibition of recombinant human HDAC6 using ZMAL as substrate incubated for 90 mins by fluorescence based micro plate assay
T6 sequence (Q9UBN7 whole entry): T3 sequence (Q9UBN7 whole entry)

[13] = target: T7, Histone deacetylase 8 (Homo sapiens) (UniProt Q9BY41); experiment: Inhibition of human recombinant HDAC8 at 1 uM using H2N-Arg-His-Lys(Ac)-Lys(Ac)-AMC as substrate after 90 mins by fluorescence based micro plate assay; procedure, shortened: as §1
T7 sequence (whole entry): T2 sequence (Q9BY41 whole entry)

[14] = target: T5, Histone deacetylase 1; experiment: Inhibition of recombinant human HDAC1 using ZMAL as substrate incubated for 90 mins by fluorescence based micro plate assay
[15] = Solubility of the compound; type: physicochemical
[16] = test system: Schistosoma mansoni; experiment: Antischistosomal activity against Schistosoma mansoni schistosomula incubated for 72 hrs by Alamar Blue assay; type: functional, organism-based
Procedure, shortened: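 Same schistosomula Alamar Blue assay (100 NTS/well, supplemented Medium 199, 37°C, 5% CO2) run over a range of concentrations. Alamar Blue added after 48 h drug exposure, fluorescence (Ex 530/Em 590 nm) read 24 h later, 72 h in culture in total. EC50 taken from the concentration-response.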

[17] = target: T8, Histone deacetylase 8 (Schistosoma mansoni) (UniProt A5H660); experiment: Inhibition of Schistosoma mansoni HDAC8 at 0.5 uM using Fluor de Lys as substrate incubated for 90 mins by fluorescence method relative to control; procedure, shortened: as §1
T8 sequence (whole entry): T1 sequence (A5H660 whole entry)

T5 sequence (Q13547 whole entry): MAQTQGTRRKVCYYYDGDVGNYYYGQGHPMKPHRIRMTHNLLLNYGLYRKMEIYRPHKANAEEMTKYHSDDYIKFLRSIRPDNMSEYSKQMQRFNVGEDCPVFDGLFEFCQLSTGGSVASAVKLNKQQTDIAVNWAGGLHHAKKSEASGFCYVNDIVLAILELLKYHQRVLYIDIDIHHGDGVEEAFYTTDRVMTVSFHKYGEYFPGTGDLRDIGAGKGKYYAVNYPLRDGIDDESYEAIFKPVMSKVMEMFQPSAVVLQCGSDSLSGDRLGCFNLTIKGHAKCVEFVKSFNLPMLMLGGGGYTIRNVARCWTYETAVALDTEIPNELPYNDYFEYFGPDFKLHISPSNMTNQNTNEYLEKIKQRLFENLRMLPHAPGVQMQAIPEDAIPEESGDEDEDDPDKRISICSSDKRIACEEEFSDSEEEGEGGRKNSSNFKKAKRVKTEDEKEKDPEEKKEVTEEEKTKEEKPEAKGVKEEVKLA
T4 sequence (Q13547 whole entry): as above

SMILES | IC50 [1] [nM] | IC50 [3] [nM] | inhibition at 1.5 h, 1 µM [6] [%] | inhibition at 1.5 h, 1 µM [7] [%] | inhibition at 1.5 h, 100 µM [8] [%] | inhibition (INH) [9] | inhibition at 1.5 h, 10 µM [10] [%] | inhibition at 1.5 h, 10 µM [11] [%] | IC50 [12] [nM] | inhibition [13] [%] | IC50 [14] [µM] | solubility [15] | EC50 [16] [µM] | inhibition [17] [%] | Activity [2] [%] | Activity [4] [%] | Activity [5] [%]
COc1ccc(C(=O)NO)cc1C(=O)Nc1cccc(Cl)c1 | 170 | 280 | 25 | 0 |  |  |  |  |  |  |  |  |  |  | 85.6 | 88.2 | 82.8
COc1ccc(Cn2ccc3ccc(C(=O)NO)cc32)cc1 |  |  |  |  | 41 |  |  |  |  |  |  |  |  |  | 71 | 96.8 | 62.3
COc1ccc(NC(=O)c2cc(C(=O)NO)ccc2OC)cc1 | 430 | 270 | 18 | 2 |  |  |  |  |  |  |  |  |  |  | 91 | 94.5 | 83.3
COc1ccc(C(=O)NO)cc1NC(=O)c1cccc2c1oc1ccccc12 | 270 | 320 |  |  |  |  |  |  | 290 |  | 18.5 | Insoluble | 3.5 |  | 2.2 | 73 | 
O=C(NO)c1ccc(Cl)c(C(=O)Nc2ccc(Cl)cc2)c1 |  |  | 94 | 20 |  |  |  |  |  |  |  |  |  |  | 77.6 | 69.5 | 62.3
CCOc1ccc(C(=O)NO)cc1NC(=O)c1ccc(OC)cc1 |  |  |  |  |  |  |  |  |  |  |  |  |  | 51 | 64.4 | 88.7 | 59.4
O=C(NO)c1ccc(Cl)c(NC(=O)c2ccc(-c3ccccc3)cc2)c1 | 400 | 450 |  |  |  |  |  |  | 160 |  | 10.9 |  |  |  | 62.3 | 81.7 | 55.1

Further lines, with some results ahead:

IC50 [1] [nM] | IC50 [3] [nM] | inhibition at 1.5 h, 1 µM [6] [%] | inhibition at 1.5 h, 1 µM [7] [%] | inhibition at 1.5 h, 100 µM [8] [%] | inhibition (INH) [9] | inhibition at 1.5 h, 10 µM [10] [%] | inhibition at 1.5 h, 10 µM [11] [%] | IC50 [12] [nM] | inhibition [13] [%] | IC50 [14] [µM] | solubility [15] | EC50 [16] [µM] | inhibition [17] [%] | SMILES | Activity [2] [%] | Activity [4] [%] | Activity [5] [%]
100 | 1100 | 15 |  |  | Not Active | 46 | 16 |  |  |  |  |  |  | COc1ccc(C(=O)NO)cc1NC(=O)c1ccc(-c2ccccc2)cc1Cl | 64 | 94.6 | 65.6
110 | 780 |  | 7 |  |  |  | 18 | 2400 |  |  |  |  |  | O=C(NO)c1ccc(Cl)c(NC(=O)c2ccc(-c3ccccc3)cc2Cl)c1 | 60.6 | 77 | 43.5
150 |  |  |  |  |  |  |  | 20 | 71 | 0.36 |  |  |  | COc1ccc(C(C)=O)cc1NC(=O)c1cc(C(=O)NO)ccc1OC | 78.2 | 66.2 | 66.2
160 | 590 |  |  |  |  |  |  | 120 |  | 7.7 |  |  |  | CCOc1ccc(C(C)=O)cc1NC(=O)c1cccc(C(=O)NO)c1 | 81 | 81.2 | 67.3
